Reference: paper PMC2077835 (Drug metabolism and disposition: the biological fate of …, 2006)

Assays:
CYP2C9 [1] = molecular target: T1, CYP2C9 (Homo sapiens, UniProt P11712); test: DB289 consumption by recombinant CYP2C9; assay type: in vitro ADME; settings: 3.0 μM DB289, 100 pmol/ml P450, 15 min
Outline: (§1)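 Baculovirus-insect-cell Supersomes coexpressing human P450 with NADPH-P450 reductase; the CYP2E1 enzyme also had cytochrome b5. 3.0 μM substrate, 50 pmol/ml P450 (100 pmol/ml for CYP2C8 and CYP2C9), in 100 mM phosphate pH 7.4 with 3.3 mM MgCl2 and 1 mM NADPH, 37°C, 15 min. Quenched in ice-cold acidified acetonitrile with deuterated internal standard, then LC/MS/MS. Percent consumed relative to 0 min; control Supersomes; duplicates.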

recombinant human CYP3A5 = recombinant human CYP3A5 (Homo sapiens, UniProt P20815); test: DB289 consumption by recombinant CYP3A5; assay type: in vitro ADME; settings: 3.0 μM DB289, 50 pmol/ml P450, 15 min
Outline: as §1

CYP4A11 [2] = molecular target: T2, CYP4A11 (Homo sapiens, UniProt Q02928); test: DB289 consumption by recombinant CYP4A11; assay type: in vitro ADME; settings: 3.0 μM DB289, 50 pmol/ml P450, 15 min
CYP2D6 = CYP2D6 (Homo sapiens, UniProt P10635); test: Inhibition of P450 activities by DB289: debrisoquine 4-hydroxylation; assay type: in vitro ADME; settings: 3.0 μM DB289, pooled HLMs 0.25 mg/ml
Outline: (§2)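 Test compound (3.0 μM) was preincubated 0 and 15 min with pooled microsomes (0.25 mg/ml) and 2 mM NADPH (final concentrations). A P450-selective marker substrate was then added and marker activity measured. Reference selective chemical inhibitors were run for comparison (none for CYP4A11). Solvent-only controls.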

[3] = Incubation of DB289 with pooled human liver microsomes; assay type: in vitro ADME; settings: 15 μM DB289, 0.2 mg/ml HLMs, NADPH
Outline: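 Pooled liver microsomes (50 donors, mixed gender) at 0.2 mg/ml with 15 μM substrate in a 1 ml mix, equilibrated 5 min at 37°C, then started with NADPH. Aliquots taken at 0, 5, 15, 30 and 120 min into ice-cold acetonitrile. LC/UV at 359 nm against an external 0.1–15 μM calibration; metabolites identified by retention time versus synthetic standards. Single determination; controls lacked NADPH, protein or substrate.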

[4] = DB289 metabolism by heat-inactivated human liver microsomes; assay type: in vitro ADME; settings: 60°C for 90 s; data not shown
Outline: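 Human liver microsomes were heated at 60°C for 90 s before incubation to inactivate flavin monooxygenase. Then used in standard NADPH incubations (pH 7.4 phosphate, MgCl2, 37°C) to test FMO contribution to substrate metabolism.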

CYP4A11 [5] = molecular target: T2, CYP4A11; test: Inhibition of P450 activities by DB289: lauric acid 12-hydroxylation; assay type: in vitro ADME; settings: 3.0 μM DB289, pooled HLMs 0.25 mg/ml
Outline: as §2

recombinant CYP4F3B = molecular target: T3, recombinant CYP4F3B (Homo sapiens, UniProt Q08477); test: DB289 consumption by recombinant CYP4F3B; assay type: in vitro ADME; settings: 3.0 μM DB289, 50 pmol/ml P450, 15 min
T3 sequence (Q08477 1-520 isoform Q08477-2): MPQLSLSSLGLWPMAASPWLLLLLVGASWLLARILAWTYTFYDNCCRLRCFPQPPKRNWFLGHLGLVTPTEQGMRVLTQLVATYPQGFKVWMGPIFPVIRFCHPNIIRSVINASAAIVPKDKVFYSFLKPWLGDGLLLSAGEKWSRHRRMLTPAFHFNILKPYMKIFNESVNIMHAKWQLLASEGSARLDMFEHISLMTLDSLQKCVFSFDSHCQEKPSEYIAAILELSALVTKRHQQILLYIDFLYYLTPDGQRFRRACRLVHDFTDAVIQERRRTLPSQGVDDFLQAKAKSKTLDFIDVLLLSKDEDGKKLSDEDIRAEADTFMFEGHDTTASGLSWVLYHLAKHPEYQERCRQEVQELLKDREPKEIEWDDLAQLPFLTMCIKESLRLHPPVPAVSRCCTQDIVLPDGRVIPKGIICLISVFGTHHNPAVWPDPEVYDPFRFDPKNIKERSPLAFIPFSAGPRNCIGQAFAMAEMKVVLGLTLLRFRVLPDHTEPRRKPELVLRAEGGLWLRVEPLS
Outline: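 A second recombinant panel (Supersomes; the CYP2J2, CYP3A7 and CYP4F forms coexpressed with reductase and cytochrome b5). Each enzyme was incubated alone with 3.0 μM substrate and NADPH in pH 7.4 phosphate/MgCl2 at 37°C for 15 min. Acetonitrile quench with internal standard, centrifugation, LC/MS/MS. Percent consumed normalised to 0 min. Control Supersomes; means of duplicates.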

CYP2A6 = CYP2A6 (Homo sapiens, UniProt P11509); test: DB289 consumption by recombinant CYP2A6; assay type: in vitro ADME; settings: 3.0 μM DB289, 50 pmol/ml P450, 15 min
Outline: as §1

[6] = oral; ref Yeates, 2003; cited from earlier work
recombinant human CYP1A2 = recombinant human CYP1A2 (Homo sapiens, UniProt P05177); test: Kinetics of M1 formation by recombinant CYP1A2; assay type: in vitro ADME
Outline: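 Recombinant P450 (10–50 pmol/ml) with substrate from 0.05 μM upward, under initial-rate conditions (<20% consumption). 250 μl at 37°C, started with NADPH after 5 min equilibration. Run times: 2 min for CYP1A1/1A2; 5 min for CYP1B1, 2J2 and 4F2; 15 min for CYP2C8, 4F3B and 4F12. M1 measured by LC/MS/MS. Mean of duplicates fitted to Michaelis-Menten; CLint = Vmax/Km.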

recombinant human CYP1A1 = recombinant human CYP1A1 (Homo sapiens, UniProt P04798); test: DB289 consumption by recombinant CYP1A1; assay type: in vitro ADME; settings: 3.0 μM DB289, 50 pmol/ml P450, 15 min
Outline: as §1

[7] = molecular target: flavin monooxygenase 3 (FMO3) (Homo sapiens, UniProt P31513); test: Incubation of DB289 with recombinant FMO3; assay type: in vitro ADME; settings: FMO3 0.5 mg/ml
Outline: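 Baculovirus insect-cell-expressed human FMO3 at 0.5 mg/ml. Incubated with substrate under the conditions used for the liver-microsome consumption assay: pH 7.4 phosphate, MgCl2, NADPH, 37°C. Analysed by LC/MS/MS.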

[8] = DB289 consumption in 10 individual HLM samples, correlation analysis; assay type: in vitro ADME, human; settings: 0.3 μM DB289
Outline: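 Ten individual human liver microsome samples, each characterised by the supplier for P450 marker activities. Standard NADPH incubations at 37°C began with 0.3 μM substrate. Rate of disappearance measured by LC/MS/MS and plotted against each P450 marker activity. Pearson r calculated; p < 0.05 taken as significant.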

CYP2E1 = CYP2E1 (Homo sapiens, UniProt P05181); test: Inhibition of P450 activities by DB289: lauric acid 11-hydroxylation; assay type: in vitro ADME; settings: 3.0 μM DB289, pooled HLMs 0.25 mg/ml
Outline: as §2

CYP2C9 [9] = molecular target: T1, CYP2C9; test: Inhibition of P450 activities by DB289: diclofenac 4′-hydroxylation; assay type: in vitro ADME; settings: 3.0 μM DB289, pooled HLMs 0.25 mg/ml
Outline: as §2

[10] = ref Fitzpatrick et al., 2004; cited from earlier work

T1 sequence (P11712 whole entry): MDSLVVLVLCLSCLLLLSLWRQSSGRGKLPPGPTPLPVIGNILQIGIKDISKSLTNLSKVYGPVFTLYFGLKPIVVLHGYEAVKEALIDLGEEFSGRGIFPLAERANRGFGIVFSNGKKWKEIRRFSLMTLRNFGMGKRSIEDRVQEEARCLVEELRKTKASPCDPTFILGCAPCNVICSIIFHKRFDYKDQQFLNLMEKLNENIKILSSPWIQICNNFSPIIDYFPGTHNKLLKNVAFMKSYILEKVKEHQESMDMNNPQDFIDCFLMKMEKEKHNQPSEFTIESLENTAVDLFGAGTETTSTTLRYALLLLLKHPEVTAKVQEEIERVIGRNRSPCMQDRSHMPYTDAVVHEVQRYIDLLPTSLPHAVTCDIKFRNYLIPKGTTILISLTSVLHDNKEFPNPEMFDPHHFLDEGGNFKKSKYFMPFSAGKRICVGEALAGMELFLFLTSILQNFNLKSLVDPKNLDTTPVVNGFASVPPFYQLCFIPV
T2 sequence (Q02928 5-519): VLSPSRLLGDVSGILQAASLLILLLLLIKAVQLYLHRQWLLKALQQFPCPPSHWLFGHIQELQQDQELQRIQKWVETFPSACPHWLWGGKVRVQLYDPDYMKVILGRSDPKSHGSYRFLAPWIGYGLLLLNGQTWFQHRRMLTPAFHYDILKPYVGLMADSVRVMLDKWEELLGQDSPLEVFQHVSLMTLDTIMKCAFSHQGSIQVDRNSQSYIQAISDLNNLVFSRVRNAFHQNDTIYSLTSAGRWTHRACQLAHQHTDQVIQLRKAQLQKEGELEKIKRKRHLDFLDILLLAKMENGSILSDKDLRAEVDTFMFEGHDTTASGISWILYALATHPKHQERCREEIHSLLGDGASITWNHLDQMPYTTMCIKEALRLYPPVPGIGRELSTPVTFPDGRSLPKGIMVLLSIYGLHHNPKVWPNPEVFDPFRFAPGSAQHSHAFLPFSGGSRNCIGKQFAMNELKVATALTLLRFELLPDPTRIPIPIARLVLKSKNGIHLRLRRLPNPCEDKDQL
Sequence of recombinant human CYP1A1 (P04798 whole entry): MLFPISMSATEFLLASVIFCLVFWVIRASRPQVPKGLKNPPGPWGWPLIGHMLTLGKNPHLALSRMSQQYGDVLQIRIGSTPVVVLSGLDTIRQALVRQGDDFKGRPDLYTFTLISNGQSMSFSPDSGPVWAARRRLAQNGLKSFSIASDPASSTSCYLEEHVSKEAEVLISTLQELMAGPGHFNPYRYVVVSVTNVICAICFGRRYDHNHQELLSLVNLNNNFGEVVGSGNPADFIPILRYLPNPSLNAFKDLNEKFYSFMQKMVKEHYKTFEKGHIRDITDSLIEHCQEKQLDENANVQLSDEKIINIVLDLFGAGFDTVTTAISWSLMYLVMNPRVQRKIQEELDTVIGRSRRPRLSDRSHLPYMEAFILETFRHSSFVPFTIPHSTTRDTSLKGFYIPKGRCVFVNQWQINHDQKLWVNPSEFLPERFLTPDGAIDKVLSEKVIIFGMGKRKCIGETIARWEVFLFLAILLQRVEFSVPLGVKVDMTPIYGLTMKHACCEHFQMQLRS
Sequence of CYP2E1 (P05181 whole entry): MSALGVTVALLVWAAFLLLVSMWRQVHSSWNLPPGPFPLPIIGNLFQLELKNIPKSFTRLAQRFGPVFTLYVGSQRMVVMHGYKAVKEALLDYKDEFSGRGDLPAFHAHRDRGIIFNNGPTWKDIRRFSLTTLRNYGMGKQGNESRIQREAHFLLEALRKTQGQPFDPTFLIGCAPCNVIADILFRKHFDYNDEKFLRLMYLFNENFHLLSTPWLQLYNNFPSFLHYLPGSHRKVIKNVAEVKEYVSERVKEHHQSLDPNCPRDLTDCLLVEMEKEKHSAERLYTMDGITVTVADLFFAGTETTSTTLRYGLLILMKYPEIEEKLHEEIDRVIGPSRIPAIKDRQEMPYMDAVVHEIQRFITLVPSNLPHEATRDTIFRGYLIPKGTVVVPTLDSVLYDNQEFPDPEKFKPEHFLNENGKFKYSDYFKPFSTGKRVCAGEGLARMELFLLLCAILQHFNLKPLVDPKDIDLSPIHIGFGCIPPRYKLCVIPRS
Sequence of flavin monooxygenase 3 (FMO3) (P31513 whole entry): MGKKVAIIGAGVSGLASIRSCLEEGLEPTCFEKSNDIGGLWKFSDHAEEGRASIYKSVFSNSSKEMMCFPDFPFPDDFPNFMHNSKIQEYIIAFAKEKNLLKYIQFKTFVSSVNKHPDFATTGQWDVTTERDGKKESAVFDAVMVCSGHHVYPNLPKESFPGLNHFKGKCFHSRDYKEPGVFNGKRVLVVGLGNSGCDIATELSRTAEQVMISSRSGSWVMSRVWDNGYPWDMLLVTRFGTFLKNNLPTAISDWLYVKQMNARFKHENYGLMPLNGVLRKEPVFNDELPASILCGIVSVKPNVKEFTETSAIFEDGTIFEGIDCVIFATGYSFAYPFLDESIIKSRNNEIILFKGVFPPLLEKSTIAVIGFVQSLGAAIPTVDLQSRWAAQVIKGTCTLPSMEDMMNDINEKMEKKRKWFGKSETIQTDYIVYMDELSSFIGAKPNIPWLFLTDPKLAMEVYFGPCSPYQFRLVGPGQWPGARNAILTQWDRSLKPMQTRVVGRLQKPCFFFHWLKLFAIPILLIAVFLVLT
Sequence of CYP2A6 (P11509 whole entry): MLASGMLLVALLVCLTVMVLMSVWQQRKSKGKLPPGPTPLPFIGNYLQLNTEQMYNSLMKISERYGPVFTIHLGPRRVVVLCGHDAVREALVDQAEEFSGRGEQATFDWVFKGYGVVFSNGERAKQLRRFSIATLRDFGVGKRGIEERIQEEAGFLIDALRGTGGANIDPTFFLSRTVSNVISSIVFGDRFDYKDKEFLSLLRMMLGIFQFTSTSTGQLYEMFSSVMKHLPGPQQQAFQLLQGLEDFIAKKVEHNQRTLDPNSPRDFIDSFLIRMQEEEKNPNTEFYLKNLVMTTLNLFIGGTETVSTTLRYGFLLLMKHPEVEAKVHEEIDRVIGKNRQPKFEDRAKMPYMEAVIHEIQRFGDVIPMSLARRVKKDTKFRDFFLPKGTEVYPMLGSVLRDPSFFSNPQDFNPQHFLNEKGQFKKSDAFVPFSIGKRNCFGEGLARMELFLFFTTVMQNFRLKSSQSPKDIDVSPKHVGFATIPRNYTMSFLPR
Sequence of recombinant human CYP3A5 (P20815 whole entry): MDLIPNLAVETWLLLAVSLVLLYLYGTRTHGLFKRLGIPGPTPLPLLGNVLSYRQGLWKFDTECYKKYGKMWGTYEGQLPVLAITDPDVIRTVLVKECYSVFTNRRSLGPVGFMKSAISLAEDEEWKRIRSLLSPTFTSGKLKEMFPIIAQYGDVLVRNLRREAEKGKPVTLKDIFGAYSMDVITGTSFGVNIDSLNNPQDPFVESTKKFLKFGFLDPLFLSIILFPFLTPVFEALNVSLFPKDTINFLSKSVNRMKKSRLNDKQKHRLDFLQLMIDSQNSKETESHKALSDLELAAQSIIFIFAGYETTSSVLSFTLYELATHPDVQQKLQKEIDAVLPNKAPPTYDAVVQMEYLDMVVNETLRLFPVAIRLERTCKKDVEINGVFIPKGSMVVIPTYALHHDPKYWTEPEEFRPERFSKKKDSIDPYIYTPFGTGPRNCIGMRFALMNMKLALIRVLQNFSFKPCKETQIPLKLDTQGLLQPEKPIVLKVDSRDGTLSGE
Sequence of CYP2D6 (P10635 whole entry): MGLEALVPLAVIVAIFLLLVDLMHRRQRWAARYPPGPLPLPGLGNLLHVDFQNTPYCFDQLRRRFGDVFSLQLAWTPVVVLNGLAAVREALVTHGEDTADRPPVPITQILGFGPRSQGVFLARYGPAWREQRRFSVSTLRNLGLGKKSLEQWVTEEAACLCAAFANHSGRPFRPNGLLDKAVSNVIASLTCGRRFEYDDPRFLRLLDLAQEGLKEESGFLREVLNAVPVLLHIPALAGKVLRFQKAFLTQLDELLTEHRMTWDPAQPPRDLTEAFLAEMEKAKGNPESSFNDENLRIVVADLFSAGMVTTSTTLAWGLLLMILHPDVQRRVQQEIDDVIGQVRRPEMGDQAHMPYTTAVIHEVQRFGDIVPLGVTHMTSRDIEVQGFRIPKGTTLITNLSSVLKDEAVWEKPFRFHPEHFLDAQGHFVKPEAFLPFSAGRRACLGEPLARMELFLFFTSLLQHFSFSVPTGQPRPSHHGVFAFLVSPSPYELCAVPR
Sequence of recombinant human CYP1A2 (P05177 2-516 limits assumed): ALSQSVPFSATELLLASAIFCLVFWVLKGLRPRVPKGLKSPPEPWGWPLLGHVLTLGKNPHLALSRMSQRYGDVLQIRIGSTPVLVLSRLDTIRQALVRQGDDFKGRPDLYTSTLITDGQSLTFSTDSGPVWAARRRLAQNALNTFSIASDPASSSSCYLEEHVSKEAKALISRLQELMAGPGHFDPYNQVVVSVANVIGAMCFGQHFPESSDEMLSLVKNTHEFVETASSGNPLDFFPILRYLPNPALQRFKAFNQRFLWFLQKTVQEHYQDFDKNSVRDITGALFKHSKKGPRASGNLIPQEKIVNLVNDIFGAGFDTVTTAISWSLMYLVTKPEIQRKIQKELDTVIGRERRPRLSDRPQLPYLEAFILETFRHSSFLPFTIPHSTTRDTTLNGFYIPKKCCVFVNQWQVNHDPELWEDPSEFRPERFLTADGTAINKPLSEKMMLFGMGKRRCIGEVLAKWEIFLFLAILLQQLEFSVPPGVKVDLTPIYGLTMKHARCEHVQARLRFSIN

percentage of substrate consumed (CYP2C9 [1]): less than 5%
percentage of substrate consumed (recombinant human CYP3A5): 8%
percentage of substrate consumed (CYP4A11 [2]): less than 5%
inhibition of CYP2D6 activity (CYP2D6): minimal to no inhibition
half-life in pooled HLM [3]: 12 min
time by which DB289 was completely consumed [3]: ≤ 120 min
effect of heat inactivation of microsomes on DB289 metabolism [4]: did not impede DB289 metabolism
inhibition of CYP4A11 activity (CYP4A11 [5]): minimal to no inhibition
percentage of substrate consumed (recombinant CYP4F3B): 40%
percentage of substrate consumed (CYP2A6): less than 5%
efficiency of CYP1A2 relative to CYP3A4, 2D6, 2E1, or 3A5 (intrinsic or maximal clearance) (recombinant human CYP1A2): ≥ 300 fold
percentage of substrate consumed (recombinant human CYP1A1): 82%
metabolism of DB289 by recombinant human FMO3 [7]: did not show any detectable metabolism
variation of rate of DB289 consumption among 10 individual HLMs [8]: 4 fold
inhibition of CYP2E1 activity (CYP2E1): minimal to no inhibition
inhibition of CYP2C9 activity (CYP2C9 [9]): 20−25%
Compound: CON=C(N)c1ccc(-c2ccc(-c3ccc(C(N)=NOC)cc3)o2)cc1 [DB289, 2,5-bis(4-amidinophenyl)furan-bis-O-methylamidoxime]
tolerability [6]: well tolerated, with no serious side effects
plasma protein binding [10]: high plasma protein-binding
